Experiments:
[1] = tested on: CHERP recruitment to the genome, HEK293 cells; experiment: ChIP-seq of CHERP; format: cell-based, human; details: 2μM flavopiridol, HA-CHERP in HEK293 cells, HA antibody ChIP-seq
[2] = tested on: Ser2/Thr4 phosphorylation on RNA polymerase II, HEK293 cells; experiment: Western blot of Pol II phosphorylation after flavopiridol; format: cell-based, human; details: time course (Figure S10A)
CHERP (SCAF6) = CHERP (SCAF6) (UniProt Q8IWX8); experiment: GST-CTD pull-down, label-free LC-MS/MS; details: reference: GST-CTD, buffer with no kinase; sites S2
[3] = tested on: pSer2 Pol II and CHERP in HEK293 cells; experiment: Immunofluorescence colocalization of CHERP and pSer2 Pol II; format: cell-based, human; details: transfected HEK293 cells, confocal, no flavopiridol, N = 7
Outline: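 HEK293 cells were transfected (Fugene, 1:3 plasmid:reagent) with HA-CHERP or HA-CHERPΔCID, fixed 15 min in 1% formaldehyde at room temperature, and permeabilized with 0.2% Triton X-100. They were blocked 30 min in 2% BSA, then given primary antibody and Alexa Fluor 488/568 secondary, 1 h each at room temperature. Pearson coefficients were computed with threshold, from 7 cells across at least two biological replicates.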

[4] = tested on: Pol II (RPB1, pSer2, pThr4), HEK293 cells; experiment: Co-immunoprecipitation with Pol II; format: cell-based, human; details: HEK293 extracts, western blot, at least three independent replicates
Outline: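 Protein G beads were loaded overnight at 4°C with 3 µg antibody or control IgG. 250 µg protein was bound for 2 h, washed three times, eluted by boiling 5 min in 2× SDS buffer, then immunoblotted.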

## CN1CC[C@H](c2c(O)cc(O)c3c(=O)cc(-c4ccccc4Cl)oc23)[C@H](O)C1 [flavopiridol]
[1]
  CHERP recruitment to the genome with flavopiridol: great reduction of CHERP recruitment to the genome
[2]
  Ser2/Thr4 phosphorylation on RNA polymerase II: caused Ser2/Thr4 phosphorylation to be reduced

## yeast CTD (GST-yCTD 26x) CTD, 26 heptad repeats GST-CTD treated with DYRK1A
CHERP (SCAF6)
  fold change: 2.9

B1: CHERP: calcium homeostasis endoplasmic reticulum protein; endogenous or HA-tagged full-length (protein)
chain: MEMPLPPDDQELRNVIDKLAQFVARNGPEFEKMTMEKQKDNPKFSFLFGGEFYSYYKCKLALEQQQLICKQQTPELEPAATMPPLPQPPLAPAAPIPPAQGAPSMDELIQQSQWNLQQQEQHLLALRQEQVTAAVAHAVEQQMQKLLEETQLDMNEFDNLLQPIIDTCTKDAISAGKNWMFSNAKSPPHCELMAGHLRNRITADGAHFELRLHLIYLINDVLHHCQRKQARELLAALQKVVVPIYCTSFLAVEEDKQQKIARLLQLWEKNGYFDDSIIQQLQSPALGLGQYQATLINEYSSVVQPVQLAFQQQIQTLKTQHEEFVTSLAQQQQQQQQQQQQLQMPQMEAEVKATPPPPAPPPAPAPAPAIPPTTQPDDSKPPIQMPGSSEYEAPGGVQDPAAAGPRGPGPHDQIPPNKPPWFDQPHPVAPWGQQQPPEQPPYPHHQGGPPHCPPWNNSHEGMWGEQRGDPGWNGQRDAPWNNQPDAAWNSQFEGPWNSQHEQPPWGGGQREPPFRMQRPPHFRGPFPPHQQHPQFNQPPHPHNFNRFPPRFMQDDFPPRHPFERPPYPHRFDYPQGDFPAEMGPPHHHPGHRMPHPGINEHPPWAGPQHPDFGPPPHGFNGQPPHMRRQGPPHINHDDPSLVPNVPYFDLPAGLMAPLVKLEDHEYKPLDPKDIRLPPPMPPSERLLAAVEAFYSPPSHDRPRNSEGWEQNGLYEFFRAKMRARRRKGQEKRNSGPSRSRSRSKSRGRSSSRSNSRSSKSSGSYSRSRSRSCSRSYSRSRSRSRSRSRSSRSRSRSQSRSRSKSYSPGRRRRSRSRSPTPPSSAGLGSNSAPPIPDSRLGEENKGHQMLVKMGWSGSGGLGAKEQGIQDPIKGGDVRDKWDQYKGVGVALDDPYENYRRNKSYSFIARMKARDECK
[3]
  colocalization correlation value (Pearson), CHERP vs pSer2 Pol II: 0.77
[4]
  co-immunoprecipitation with Pol II or its phosphorylation forms: interacted with total Pol II
